Assays:
[1] = target: Histone deacetylase 1 (Homo sapiens, UniProt Q13547); assay: Inhibition of HDAC1 (unknown origin)
[2] = target: T1, Histone deacetylase 8 (Homo sapiens, UniProt Q9BY41); assay: Inhibition of HDAC8 (unknown origin)
T1 sequence (Q9BY41 whole entry): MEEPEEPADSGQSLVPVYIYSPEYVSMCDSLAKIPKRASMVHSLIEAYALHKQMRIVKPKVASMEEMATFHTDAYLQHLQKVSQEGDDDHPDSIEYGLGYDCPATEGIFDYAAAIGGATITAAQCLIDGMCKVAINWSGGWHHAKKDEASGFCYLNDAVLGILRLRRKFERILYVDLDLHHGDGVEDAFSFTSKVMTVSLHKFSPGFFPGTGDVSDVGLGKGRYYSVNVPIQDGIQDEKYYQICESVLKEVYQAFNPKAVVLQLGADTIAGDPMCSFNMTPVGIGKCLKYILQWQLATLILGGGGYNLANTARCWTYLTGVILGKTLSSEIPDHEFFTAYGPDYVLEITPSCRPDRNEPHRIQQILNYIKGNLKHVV

[3] = target: T2, Protein deacetylase HDAC6 (Homo sapiens, UniProt Q9UBN7); assay: Inhibition of HDAC6 (unknown origin)
T2 sequence (Q9UBN7 whole entry): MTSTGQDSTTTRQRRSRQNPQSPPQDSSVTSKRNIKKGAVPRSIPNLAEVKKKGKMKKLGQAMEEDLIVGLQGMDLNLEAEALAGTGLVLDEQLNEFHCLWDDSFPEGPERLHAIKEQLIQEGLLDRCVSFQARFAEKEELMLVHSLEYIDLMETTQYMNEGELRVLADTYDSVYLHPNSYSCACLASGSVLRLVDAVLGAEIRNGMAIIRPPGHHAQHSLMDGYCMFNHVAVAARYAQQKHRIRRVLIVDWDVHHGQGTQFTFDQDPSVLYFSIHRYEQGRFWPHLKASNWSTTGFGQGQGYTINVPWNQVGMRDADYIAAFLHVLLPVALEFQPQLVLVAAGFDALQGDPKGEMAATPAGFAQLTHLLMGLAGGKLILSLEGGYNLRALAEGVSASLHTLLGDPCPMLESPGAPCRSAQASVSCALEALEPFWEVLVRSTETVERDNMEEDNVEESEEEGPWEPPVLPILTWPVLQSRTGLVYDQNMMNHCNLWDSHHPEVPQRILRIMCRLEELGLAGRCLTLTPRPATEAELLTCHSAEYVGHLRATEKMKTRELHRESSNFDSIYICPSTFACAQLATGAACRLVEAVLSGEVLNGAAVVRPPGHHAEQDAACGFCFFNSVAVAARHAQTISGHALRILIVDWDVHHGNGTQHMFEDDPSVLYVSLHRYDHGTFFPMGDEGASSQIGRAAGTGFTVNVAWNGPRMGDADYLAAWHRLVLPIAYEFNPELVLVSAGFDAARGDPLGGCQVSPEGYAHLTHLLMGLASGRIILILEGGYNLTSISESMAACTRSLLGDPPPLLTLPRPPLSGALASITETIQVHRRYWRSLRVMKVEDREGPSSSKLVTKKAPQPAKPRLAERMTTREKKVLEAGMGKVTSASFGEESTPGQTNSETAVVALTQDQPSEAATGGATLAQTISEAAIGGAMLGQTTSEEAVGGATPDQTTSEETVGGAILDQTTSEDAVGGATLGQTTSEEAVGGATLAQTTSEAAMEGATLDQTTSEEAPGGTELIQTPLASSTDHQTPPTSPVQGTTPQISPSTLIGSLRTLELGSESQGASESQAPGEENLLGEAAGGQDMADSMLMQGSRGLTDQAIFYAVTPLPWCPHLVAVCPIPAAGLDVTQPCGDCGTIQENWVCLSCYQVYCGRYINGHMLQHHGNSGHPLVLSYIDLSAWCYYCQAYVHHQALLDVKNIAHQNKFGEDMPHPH

[4] = target: Histone deacetylase 3 (Homo sapiens, UniProt O15379); assay: Inhibition of HDAC3 (unknown origin)
Histone deacetylase 3, sequence (O15379 whole entry): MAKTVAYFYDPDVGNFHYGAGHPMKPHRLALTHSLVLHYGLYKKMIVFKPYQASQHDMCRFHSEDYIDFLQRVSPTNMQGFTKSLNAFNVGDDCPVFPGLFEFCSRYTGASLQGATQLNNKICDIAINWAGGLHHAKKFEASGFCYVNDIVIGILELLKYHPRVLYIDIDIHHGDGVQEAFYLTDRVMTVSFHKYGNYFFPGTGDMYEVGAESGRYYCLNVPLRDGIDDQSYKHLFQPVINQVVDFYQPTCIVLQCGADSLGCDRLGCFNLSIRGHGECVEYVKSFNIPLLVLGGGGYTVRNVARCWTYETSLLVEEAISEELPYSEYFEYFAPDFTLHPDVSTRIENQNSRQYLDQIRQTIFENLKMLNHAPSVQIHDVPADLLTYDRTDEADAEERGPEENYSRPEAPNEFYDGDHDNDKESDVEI

[5] = target: T3, Class 1 histone deacetylase (Homo sapiens, UniProt Q13547+O15379+Q92769+Q9BY41); assay: Inhibition of Class 1 HDAC in VSV-G-pseudotyped HIV infected human 2C4 cell Jurkat model assessed as reactivation of HIV latency in presence of 0.1% NHS by fluorescent reporter gene assay
Outline: (§1)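 Latently infected Jurkat 2C4 cells (HIV latency model) were tested for reactivation of silenced provirus in parallel at two normal human serum levels: 0.1% and 5%. The paired runs gauge the potency shift from plasma protein binding.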

[6] = target: Histone deacetylase 2 (Homo sapiens, UniProt Q92769); assay: Inhibition of HDAC2 (unknown origin)
Histone deacetylase 2, sequence (Q92769 whole entry): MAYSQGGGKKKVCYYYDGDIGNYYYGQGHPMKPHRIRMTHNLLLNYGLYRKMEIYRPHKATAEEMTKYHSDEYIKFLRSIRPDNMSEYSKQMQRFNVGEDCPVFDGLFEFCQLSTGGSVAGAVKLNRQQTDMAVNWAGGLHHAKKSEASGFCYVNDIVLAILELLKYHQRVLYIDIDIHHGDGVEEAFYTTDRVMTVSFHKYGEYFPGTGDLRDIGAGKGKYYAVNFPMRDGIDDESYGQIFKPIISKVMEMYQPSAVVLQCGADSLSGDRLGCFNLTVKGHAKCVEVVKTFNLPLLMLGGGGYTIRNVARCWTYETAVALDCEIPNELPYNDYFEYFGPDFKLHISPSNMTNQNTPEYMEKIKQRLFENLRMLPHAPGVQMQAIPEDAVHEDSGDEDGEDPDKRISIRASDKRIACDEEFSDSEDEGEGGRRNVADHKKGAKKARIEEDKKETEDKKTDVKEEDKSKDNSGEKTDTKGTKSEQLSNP

[7] = target: T3, Class 1 histone deacetylase; assay: Inhibition of Class 1 HDAC in VSV-G-pseudotyped HIV infected human 2C4 cell Jurkat model assessed as reactivation of HIV latency in presence of 5% NHS by fluorescent reporter gene assay; outline: as §1

Histone deacetylase 1, sequence (Q13547 whole entry): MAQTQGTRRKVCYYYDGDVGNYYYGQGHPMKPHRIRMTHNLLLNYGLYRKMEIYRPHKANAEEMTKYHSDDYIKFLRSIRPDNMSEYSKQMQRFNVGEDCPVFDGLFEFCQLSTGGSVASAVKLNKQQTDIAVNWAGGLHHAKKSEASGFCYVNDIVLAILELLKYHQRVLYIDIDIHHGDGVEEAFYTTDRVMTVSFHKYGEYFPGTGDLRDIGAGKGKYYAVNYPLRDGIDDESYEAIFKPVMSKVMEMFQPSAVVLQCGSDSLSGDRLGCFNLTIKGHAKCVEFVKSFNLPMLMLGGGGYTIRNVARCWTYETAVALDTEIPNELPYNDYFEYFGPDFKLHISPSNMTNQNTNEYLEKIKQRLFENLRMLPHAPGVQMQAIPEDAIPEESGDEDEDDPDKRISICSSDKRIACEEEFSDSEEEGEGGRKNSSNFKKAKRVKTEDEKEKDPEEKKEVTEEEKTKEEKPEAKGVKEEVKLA

## CCC(=O)CCCCC[C@H](NC(=O)C1CN(C)C1)c1[nH]c(-c2ccc(F)cc2)nc1C#N
[1]
  IC50: 25.9 nM
[2]
  IC50: 19700 nM
[3]
  IC50: 36900 nM
[4]
  IC50: 13.8 nM
[5]
  EC50: 1564 nM
[6]
  IC50: 117 nM
[7]
  EC50: 2071 nM

## CCC(=O)CCCCCC(NC(=O)c1cncs1)c1[nH]c(-c2ccccc2)nc1C(=O)N1CCOCC1 (stereo unspecified)
[1]
  IC50: 43.6 nM
[2]
  IC50: 16800 nM
[3]
  IC50: 19000 nM
[4]
  IC50: 19.1 nM
[5]
  EC50: 2729 nM
[6]
  IC50: 159 nM
[7]
  EC50: 3771 nM

## CCC(=O)CCCCCC(NC(=O)c1cncs1)c1[nH]c(-c2ccccc2)nc1C(=O)NC (stereo unspecified)
[1]
  IC50: 27.6 nM
[2]
  IC50: 7470 nM
[3]
  IC50: 29200 nM
[4]
  IC50: 4.7 nM
[5]
  EC50: 570 nM
[6]
  IC50: 91.4 nM
[7]
  EC50: 1804 nM

## CCC(=O)CCCCC[C@H](NC(=O)C12CCN(CC1)CC2)c1[nH]c(-c2ccc(F)cc2)nc1C#N
[1]
  IC50: 6.2 nM
[2]
  IC50: 6930 nM
[3]
  IC50: > 45000 nM
[4]
  IC50: 2.4 nM
[5]
  EC50: 1731 nM
[6]
  IC50: 26.9 nM
[7]
  EC50: 2207 nM

## CCC(=O)CCCCC[C@H](NC(=O)[C@H]1CC12CCN(CC)CC2)c1[nH]c(-c2ccc(F)cc2)nc1C(N)=O
[1]
  IC50: 0.4 nM
[2]
  IC50: 6360 nM
[3]
  IC50: 17500 nM
[4]
  IC50: 0.7 nM
[5]
  EC50: 193 nM
[6]
  IC50: 5 nM
[7]
  EC50: 165 nM

## CCC(=O)CCCCC[C@H](NC(=O)[C@H]1CC12CCN(C)CC2)c1[nH]c(-c2ccc3nc(C)ccc3c2)nc1C#N
[1]
  IC50: 0.3 nM
[2]
  IC50: 9830 nM
[3]
  IC50: 6300 nM
[4]
  IC50: 0.2 nM
[5]
  EC50: 105 nM
[6]
  IC50: 1.5 nM
[7]
  EC50: 97 nM

## CCC(=O)CCCCC[C@H](NC(=O)C1CN(C)C1)c1[nH]c(-c2ccc(F)cc2)nc1C(N)=O
[1]
  IC50: 3.5 nM
[2]
  IC50: 5380 nM
[3]
  IC50: 15900 nM
[4]
  IC50: 3.6 nM
[5]
  EC50: 775 nM
[6]
  IC50: 34.4 nM
[7]
  EC50: 643 nM

## CCC(=O)CCCCC[C@H](NC(=O)[C@H]1CC12CCN(C)CC2)c1[nH]c(-c2ccc(-c3cccnc3)cc2)nc1C#N
[1]
  IC50: 0.2 nM
[2]
  IC50: 12600 nM
[3]
  IC50: 9470 nM
[4]
  IC50: 0.3 nM
[5]
  EC50: 77 nM
[6]
  IC50: 1.7 nM
[7]
  EC50: 55 nM

## CCC(=O)CCCCC[C@H](NC(=O)C1CCOCC1)c1[nH]c(-c2ccc(F)cc2)nc1C(N)=O
[1]
  IC50: 12.3 nM
[2]
  IC50: 7570 nM
[3]
  IC50: 27900 nM
[4]
  IC50: 3.4 nM
[5]
  EC50: 1834 nM
[6]
  IC50: 73.8 nM
[7]
  EC50: 1504 nM

## CCC(=O)CCCCC[C@H](NC(=O)c1cncs1)c1[nH]c(-c2ccc(F)cc2)nc1C#N
[1]
  IC50: 10.6 nM
[2]
  IC50: 12300 nM
[3]
  IC50: > 45000 nM
[4]
  IC50: 3.1 nM
[5]
  EC50: 254 nM
[6]
  IC50: 51.3 nM
[7]
  EC50: 1111 nM

## CCC(=O)CCCCCC(NC(=O)c1cncs1)c1[nH]c(-c2ccccc2)nc1C(N)=O (stereo unspecified)
[1]
  IC50: 7.2 nM
[2]
  IC50: 4700 nM
[3]
  IC50: 16400 nM
[5]
  EC50: 154 nM
[6]
  IC50: 26.7 nM
[7]
  EC50: 537 nM
